Laboratory results from ChEMBL document CHEMBL2069246, “Oxadiazoles in medicinal chemistry” (J Med Chem, 2012).
≈ marks a conversion by molar mass, not a printed value.

Key:
[1] = Aqueous solubility of the compound in HBSS buffer at pH 7.4; assay type: physicochemical
[2] = Lipophilicity, log D of the compound at pH 7.4; assay type: physicochemical; conditions: buffer
[3] = molecular target: Voltage-gated inwardly rectifying potassium channel KCNH2 (Homo sapiens, UniProt Q12809); test: Inhibition of human ERG channel expressed in CHO cells by patch clamp assay
Sequence of Voltage-gated inwardly rectifying potassium channel KCNH2 (Q12809 whole entry): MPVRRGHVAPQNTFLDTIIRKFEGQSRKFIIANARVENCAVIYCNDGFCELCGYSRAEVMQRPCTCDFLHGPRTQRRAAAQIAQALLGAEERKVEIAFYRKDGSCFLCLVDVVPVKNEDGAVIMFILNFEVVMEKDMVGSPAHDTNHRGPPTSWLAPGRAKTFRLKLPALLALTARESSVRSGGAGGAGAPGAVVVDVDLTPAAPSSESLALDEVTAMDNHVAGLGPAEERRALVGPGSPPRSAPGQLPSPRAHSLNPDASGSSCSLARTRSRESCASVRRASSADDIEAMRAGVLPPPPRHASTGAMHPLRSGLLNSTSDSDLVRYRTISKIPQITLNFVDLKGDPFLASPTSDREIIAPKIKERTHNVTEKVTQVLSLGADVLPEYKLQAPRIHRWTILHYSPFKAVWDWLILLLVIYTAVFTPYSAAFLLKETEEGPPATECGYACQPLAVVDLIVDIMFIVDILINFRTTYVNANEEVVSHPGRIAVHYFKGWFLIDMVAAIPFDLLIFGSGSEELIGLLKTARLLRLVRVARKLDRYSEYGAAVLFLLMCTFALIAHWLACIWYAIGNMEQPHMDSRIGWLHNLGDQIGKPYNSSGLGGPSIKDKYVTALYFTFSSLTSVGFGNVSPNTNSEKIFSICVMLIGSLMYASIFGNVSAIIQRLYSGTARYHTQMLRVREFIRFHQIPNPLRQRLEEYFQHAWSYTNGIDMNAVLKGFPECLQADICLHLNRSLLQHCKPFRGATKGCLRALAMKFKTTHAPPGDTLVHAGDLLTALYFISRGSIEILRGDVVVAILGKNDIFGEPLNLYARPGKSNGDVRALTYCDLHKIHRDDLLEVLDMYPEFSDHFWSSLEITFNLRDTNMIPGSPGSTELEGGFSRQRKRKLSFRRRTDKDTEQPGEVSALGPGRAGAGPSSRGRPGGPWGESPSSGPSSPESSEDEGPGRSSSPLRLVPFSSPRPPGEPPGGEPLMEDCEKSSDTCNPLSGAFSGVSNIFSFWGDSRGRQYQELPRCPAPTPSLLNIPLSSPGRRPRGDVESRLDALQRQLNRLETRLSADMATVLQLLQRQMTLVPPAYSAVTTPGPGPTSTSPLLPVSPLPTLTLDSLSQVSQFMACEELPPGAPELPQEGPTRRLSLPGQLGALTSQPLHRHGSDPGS

[4] = Dissociation constant, pKa of the compound; assay type: physicochemical
[5] = molecular target: T1, Cytochrome P450 2C9 (Homo sapiens, UniProt P11712); test: Inhibition of human recombinant CYP2C9 coexpressed in Escherichia coli; assay type: ADME
T1 sequence (P11712 whole entry, canonical isoform): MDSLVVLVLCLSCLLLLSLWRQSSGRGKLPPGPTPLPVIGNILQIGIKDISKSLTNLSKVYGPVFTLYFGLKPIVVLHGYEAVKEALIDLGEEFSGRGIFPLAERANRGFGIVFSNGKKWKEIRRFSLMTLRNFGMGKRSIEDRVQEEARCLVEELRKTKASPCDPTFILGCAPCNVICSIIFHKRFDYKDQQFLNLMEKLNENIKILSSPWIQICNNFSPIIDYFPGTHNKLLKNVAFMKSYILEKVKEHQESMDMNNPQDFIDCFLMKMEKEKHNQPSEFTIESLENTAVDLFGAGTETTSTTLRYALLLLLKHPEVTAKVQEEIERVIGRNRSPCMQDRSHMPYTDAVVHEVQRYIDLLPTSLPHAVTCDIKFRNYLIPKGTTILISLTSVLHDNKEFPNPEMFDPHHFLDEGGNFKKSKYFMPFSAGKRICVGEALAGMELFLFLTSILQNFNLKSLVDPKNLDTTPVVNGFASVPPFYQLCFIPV
In short: (§1)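 Human recombinant cytochrome P450s at 37 °C. Read-out is inhibition of metabolic degradation of each isoform's substrate. Percent inhibition is measured at five test concentrations and converted to IC50.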

[6] = molecular target: T2, Cytochrome P450 3A4 (Homo sapiens, UniProt P08684); test: Inhibition of human recombinant CYP3A4 coexpressed in Escherichia coli; assay type: ADME; in short: as §1
T2 sequence (P08684 whole entry): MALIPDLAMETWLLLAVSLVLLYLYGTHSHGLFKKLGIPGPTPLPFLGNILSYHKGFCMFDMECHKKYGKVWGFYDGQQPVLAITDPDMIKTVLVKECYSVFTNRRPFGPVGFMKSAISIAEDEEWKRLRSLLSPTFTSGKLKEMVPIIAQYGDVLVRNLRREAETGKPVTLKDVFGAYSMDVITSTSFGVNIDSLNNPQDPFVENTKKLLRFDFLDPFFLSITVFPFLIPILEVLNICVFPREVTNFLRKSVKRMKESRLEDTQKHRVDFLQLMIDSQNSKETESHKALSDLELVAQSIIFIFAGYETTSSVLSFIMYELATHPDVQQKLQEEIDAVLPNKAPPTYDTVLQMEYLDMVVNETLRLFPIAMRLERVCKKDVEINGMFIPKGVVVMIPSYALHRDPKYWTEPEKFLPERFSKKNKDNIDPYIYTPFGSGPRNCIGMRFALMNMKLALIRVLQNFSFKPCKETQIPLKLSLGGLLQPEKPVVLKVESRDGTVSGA

[7] = molecular target: T3, Cytochrome P450 2C8 (Homo sapiens, UniProt P10632); test: Activity of human recombinant CYP2C8 assessed as enzyme contribution towards compound metabolism at 37 degC; assay type: ADME
T3 sequence (P10632 whole entry): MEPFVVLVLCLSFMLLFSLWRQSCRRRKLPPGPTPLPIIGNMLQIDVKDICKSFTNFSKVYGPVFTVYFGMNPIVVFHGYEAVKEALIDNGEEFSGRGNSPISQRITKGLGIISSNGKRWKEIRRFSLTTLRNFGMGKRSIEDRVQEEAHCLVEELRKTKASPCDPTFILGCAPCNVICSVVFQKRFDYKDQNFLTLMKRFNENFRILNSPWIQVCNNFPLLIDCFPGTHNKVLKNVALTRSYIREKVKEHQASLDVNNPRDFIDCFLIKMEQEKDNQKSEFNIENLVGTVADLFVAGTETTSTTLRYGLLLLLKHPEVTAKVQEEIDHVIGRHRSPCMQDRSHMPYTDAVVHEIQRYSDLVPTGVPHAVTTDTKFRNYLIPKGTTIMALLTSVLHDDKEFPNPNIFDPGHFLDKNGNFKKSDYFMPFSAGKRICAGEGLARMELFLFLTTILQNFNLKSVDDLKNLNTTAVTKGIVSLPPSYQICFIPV
In short: (§2)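 CYP reaction phenotyping with human recombinant P450 isoforms at 37 °C. Each isoform's share of compound metabolism is given as percent contribution relative to the other isoforms in the test.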

[8] = molecular target: T4, Cytochrome P450 2D6 (Homo sapiens, UniProt P10635); test: Activity of human recombinant CYP2D6 assessed as enzyme contribution towards compound metabolism at 37 degC; assay type: ADME; in short: as §2
T4 sequence (P10635 whole entry): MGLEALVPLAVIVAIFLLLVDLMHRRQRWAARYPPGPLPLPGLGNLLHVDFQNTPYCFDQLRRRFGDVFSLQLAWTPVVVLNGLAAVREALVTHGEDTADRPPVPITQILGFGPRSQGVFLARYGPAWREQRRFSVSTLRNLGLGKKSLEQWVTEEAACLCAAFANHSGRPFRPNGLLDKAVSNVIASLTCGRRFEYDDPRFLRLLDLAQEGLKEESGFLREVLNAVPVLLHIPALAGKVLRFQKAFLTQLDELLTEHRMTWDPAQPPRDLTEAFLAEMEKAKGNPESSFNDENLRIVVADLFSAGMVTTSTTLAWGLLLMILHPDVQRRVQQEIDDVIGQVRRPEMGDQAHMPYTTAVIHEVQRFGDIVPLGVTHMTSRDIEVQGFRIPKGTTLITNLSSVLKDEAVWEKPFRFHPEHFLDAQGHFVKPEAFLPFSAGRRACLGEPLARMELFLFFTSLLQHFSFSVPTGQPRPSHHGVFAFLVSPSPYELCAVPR

[9] = molecular target: T5, Cytochrome P450 2C19 (Homo sapiens, UniProt P33261); test: Inhibition of human recombinant CYP2C19 coexpressed in Escherichia coli; assay type: ADME; in short: as §1
T5 sequence (P33261 whole entry): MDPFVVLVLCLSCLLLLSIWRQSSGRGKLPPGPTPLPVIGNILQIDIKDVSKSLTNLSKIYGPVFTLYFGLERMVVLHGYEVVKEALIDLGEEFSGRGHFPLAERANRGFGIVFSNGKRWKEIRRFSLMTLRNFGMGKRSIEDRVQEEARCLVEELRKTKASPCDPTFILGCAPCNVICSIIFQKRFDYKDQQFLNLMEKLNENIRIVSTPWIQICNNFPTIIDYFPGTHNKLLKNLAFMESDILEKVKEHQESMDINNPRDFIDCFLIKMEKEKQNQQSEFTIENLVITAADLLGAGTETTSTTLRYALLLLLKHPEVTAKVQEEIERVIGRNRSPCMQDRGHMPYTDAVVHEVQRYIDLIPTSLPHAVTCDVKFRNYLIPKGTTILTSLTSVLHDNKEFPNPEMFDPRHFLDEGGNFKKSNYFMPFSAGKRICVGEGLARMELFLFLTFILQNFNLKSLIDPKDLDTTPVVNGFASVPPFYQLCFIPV

[10] = molecular target: T5, Cytochrome P450 2C19; test: Activity of human recombinant CYP2C19 assessed as enzyme contribution towards compound metabolism at 37 degC; assay type: ADME; in short: as §2
[11] = molecular target: T6, Cytochrome P450 1A2 (Homo sapiens, UniProt P05177); test: Activity of human recombinant CYP1A2 assessed as enzyme contribution towards compound metabolism at 37 degC; assay type: ADME; in short: as §2
T6 sequence (P05177 whole entry): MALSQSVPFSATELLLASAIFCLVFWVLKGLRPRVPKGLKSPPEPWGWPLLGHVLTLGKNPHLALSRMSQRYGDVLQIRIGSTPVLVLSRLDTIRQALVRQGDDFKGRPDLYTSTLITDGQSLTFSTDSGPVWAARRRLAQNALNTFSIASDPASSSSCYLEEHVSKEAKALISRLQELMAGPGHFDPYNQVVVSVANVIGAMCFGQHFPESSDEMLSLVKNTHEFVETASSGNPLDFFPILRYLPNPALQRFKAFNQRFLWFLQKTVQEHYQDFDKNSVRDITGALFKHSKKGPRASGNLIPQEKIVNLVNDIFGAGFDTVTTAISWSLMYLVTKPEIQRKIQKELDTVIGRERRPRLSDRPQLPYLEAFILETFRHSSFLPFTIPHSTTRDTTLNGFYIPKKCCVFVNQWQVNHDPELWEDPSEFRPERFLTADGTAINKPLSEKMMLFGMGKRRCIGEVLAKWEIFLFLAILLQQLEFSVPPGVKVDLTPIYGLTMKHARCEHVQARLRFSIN

[12] = molecular target: T1, Cytochrome P450 2C9; test: Activity of human recombinant CYP2C9 assessed as enzyme contribution towards compound metabolism at 37 degC; assay type: ADME; in short: as §2
[13] = Intrinsic clearance in human liver microsomes at 1 mg/ml; assay type: ADME, Microsome; conditions: read-out: CLH
In short: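 Compound incubated 45 min at 37 °C with human liver microsomes at 1 mg/mL. CLint is taken from the rate of parent disappearance.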

[14] = molecular target: T6, Cytochrome P450 1A2; test: Inhibition of human recombinant CYP1A2 coexpressed in Escherichia coli using phenacetin as probe; assay type: ADME; in short: as §1
[15] = molecular target: T3, Cytochrome P450 2C8; test: Inhibition of human recombinant CYP2C8 coexpressed in Escherichia coli; assay type: ADME; in short: as §1
[16] = molecular target: T4, Cytochrome P450 2D6; test: Inhibition of human recombinant CYP2D6 coexpressed in Escherichia coli; assay type: ADME; in short: as §1
[17] = molecular target: T2, Cytochrome P450 3A4; test: Activity of human recombinant CYP3A4 assessed as enzyme contribution towards compound metabolism at 37 degC; assay type: ADME; design: concentration or dose not given beside the values; in short: as §2

Structure (SMILES)	solubility [1] [µM]	logD [2]	IC50 [3] [µM]	pKa [4]	further results
c1ccc(-c2noc(-c3ccccc3)n2)cc1	7 (≈ 1.56 µg/mL)	5.9			
CCCc1cc(O)nc(SCc2nc(-c3ccccc3)no2)n1	5 (≈ 1.64 µg/mL)	3.1			
CCCc1cc(=O)[nH]c(SCc2nnc(-c3ccccc3)o2)n1	81 (≈ 26.6 µg/mL)	2.2			
c1ccc(-c2nnc(-c3ccccc3)o2)cc1	26 (≈ 5.78 µg/mL)	4			
c1ccc(-c2nnc(CN3CCN(Cc4nc5ccccc5s4)CC3)o2)cc1		3.9	30	4.4	
c1cncc(-c2ccc(-c3noc(C4CN5CCC4CC5)n3)o2)c1 (stereo unspecified)		0.7	6.4	8.8	
c1cncc(-c2ccc(-c3nnc(C4CN5CCC4CC5)o3)o2)c1 (stereo unspecified)		< 0	20.2	9.1	
c1ccc(CN2CCN(Cc3nnc(-c4ccccc4)o3)CC2)cc1		3.6	27.3	6.7	IC50 [5]: > 20 µM; IC50 [6]: > 20 µM; Activity [7]: 1.5%; Activity [8]: 1.7%; IC50 [9]: > 20 µM; Activity [10]: 3.2%; Activity [11]: 0%; CYP isoform contribution to compound metabolism [12]: 1.2%; microsomal CLint [13]: 4 µL/min/mg; IC50 [14]: > 20 µM; IC50 [15]: > 20 µM; IC50 [16]: > 20 µM; Activity [17]: 92%
CCOC(=O)N1CCN(Cc2noc(-c3cc(Cl)ccc3F)n2)CC1		4.3	31	4	
